What all share (assay type): ADME
The subject of one data set is Liver microsome. Briefly: Intrinsic clearance in human liver microsomes after 30 mins by LC-ESI-MS analysis. The note with it: 0.5 h. The procedure, abridged:
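2'-OH-TCC at 0.2, 0.5, 1, 2, 3, 5, 10 and 50 µM incubated with liver microsomes (alamethicin, MgCl2, saccharolactone, UDPGA; 37 °C), sampled at 5, 10, 15 and 30 min. Samples ≥5 µM diluted 1:9 in ACN; LC-ESI-MS. KM and vmax fitted from rate vs concentration; intrinsic clearance derived from these; mean and SD of three.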
A general note: Liver microsomes are vesicles of endoplasmic reticulum, rich in cytochrome P450 enzymes.

Data set [1] deals with T1, UDP-glucuronosyltransferase 1A1 (Homo sapiens, UniProt P22309).
T1 sequence (P22309 whole entry): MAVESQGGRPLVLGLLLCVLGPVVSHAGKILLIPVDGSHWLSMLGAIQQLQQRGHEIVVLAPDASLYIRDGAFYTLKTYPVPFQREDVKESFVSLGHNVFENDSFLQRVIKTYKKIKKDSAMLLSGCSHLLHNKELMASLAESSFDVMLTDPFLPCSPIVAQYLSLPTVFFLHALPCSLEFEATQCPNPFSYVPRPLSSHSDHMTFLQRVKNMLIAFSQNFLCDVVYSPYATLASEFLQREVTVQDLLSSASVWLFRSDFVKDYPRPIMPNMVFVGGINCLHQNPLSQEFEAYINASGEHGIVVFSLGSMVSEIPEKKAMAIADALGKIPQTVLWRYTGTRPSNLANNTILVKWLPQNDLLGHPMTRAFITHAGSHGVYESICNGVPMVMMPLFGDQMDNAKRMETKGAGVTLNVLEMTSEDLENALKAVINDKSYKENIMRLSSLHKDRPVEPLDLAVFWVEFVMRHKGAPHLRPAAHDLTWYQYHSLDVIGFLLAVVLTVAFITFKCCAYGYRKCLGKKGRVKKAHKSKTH
Put plainly: Drug metabolism assessed as human UGT1A1-mediated N-glucuronide-triclocarban formation expressed in baculovirus infected insect sf9 cells incubated for 5 mins prior to UDPGA addition measured after 5 to 30 mins by LC-UV analysis. The procedure, abridged:
(§1)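 Microsomes or UGT Supersomes (5 µg protein) were held 15 min on ice with alamethicin in 100 mM potassium phosphate pH 7.4. TCC was added at 10 µM (2% DMSO) with 10 mM MgCl2 and 10 mM saccharolactone, pre-warmed 5 min at 37 °C, then started with UDPGA. Samples at 5, 10, 15 and 30 min were quenched in ACN. Product was read by LC-UV at 265 nm; rate came from regression over time, three incubations.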

Data set [2] addresses T2, UDP-glucuronosyltransferase 1A9 (Homo sapiens, UniProt O60656).
T2 sequence (O60656 whole entry): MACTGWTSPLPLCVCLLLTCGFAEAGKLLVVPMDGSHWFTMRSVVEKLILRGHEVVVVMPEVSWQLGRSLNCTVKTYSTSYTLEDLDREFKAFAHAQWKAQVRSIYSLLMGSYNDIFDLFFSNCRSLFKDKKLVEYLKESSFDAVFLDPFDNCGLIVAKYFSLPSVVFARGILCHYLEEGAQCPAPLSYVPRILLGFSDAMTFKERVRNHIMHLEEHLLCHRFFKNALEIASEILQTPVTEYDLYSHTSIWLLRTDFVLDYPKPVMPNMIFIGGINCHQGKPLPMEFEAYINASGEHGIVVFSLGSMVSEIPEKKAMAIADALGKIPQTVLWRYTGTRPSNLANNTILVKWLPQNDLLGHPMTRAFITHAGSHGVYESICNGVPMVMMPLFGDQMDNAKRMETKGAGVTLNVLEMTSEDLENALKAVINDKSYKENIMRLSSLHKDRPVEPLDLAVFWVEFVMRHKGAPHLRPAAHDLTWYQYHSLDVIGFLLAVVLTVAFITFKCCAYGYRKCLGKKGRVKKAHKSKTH
Put plainly: Drug metabolism assessed as human UGT1A9-mediated N-glucuronide-triclocarban formation expressed in baculovirus infected insect sf9 cells incubated for 5 mins prior to UDPGA addition measured after 5 to 30 mins by LC-UV analysis. The procedure, abridged: as §1

Data set [3] has as its target T3, UDP-glucuronosyltransferase 2B15 (Homo sapiens, UniProt P54855).
T3 sequence (P54855 whole entry): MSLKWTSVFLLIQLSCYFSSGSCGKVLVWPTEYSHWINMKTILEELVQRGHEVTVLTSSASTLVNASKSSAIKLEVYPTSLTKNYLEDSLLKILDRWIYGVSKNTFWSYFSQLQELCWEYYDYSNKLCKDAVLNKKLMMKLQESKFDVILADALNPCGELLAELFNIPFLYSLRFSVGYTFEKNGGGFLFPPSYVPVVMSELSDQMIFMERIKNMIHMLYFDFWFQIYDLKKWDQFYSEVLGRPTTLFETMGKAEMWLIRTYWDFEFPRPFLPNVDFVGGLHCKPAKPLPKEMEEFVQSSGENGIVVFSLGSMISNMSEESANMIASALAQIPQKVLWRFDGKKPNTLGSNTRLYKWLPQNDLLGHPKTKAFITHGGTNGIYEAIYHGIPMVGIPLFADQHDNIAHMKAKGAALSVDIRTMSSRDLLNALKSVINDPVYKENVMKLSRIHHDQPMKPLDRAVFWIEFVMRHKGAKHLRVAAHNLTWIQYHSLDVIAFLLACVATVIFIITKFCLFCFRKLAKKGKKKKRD
Put plainly: Drug metabolism assessed as human UGT2B15-mediated N-glucuronide-triclocarban formation expressed in baculovirus infected insect sf9 cells incubated for 5 mins prior to UDPGA addition measured after 5 to 30 mins by LC-UV analysis. The essentials:
as §1

For data set [4], the target named is T4, UDP-glucuronosyltransferase 1A10 (Homo sapiens, UniProt Q9HAW8).
T4 sequence (Q9HAW8 whole entry): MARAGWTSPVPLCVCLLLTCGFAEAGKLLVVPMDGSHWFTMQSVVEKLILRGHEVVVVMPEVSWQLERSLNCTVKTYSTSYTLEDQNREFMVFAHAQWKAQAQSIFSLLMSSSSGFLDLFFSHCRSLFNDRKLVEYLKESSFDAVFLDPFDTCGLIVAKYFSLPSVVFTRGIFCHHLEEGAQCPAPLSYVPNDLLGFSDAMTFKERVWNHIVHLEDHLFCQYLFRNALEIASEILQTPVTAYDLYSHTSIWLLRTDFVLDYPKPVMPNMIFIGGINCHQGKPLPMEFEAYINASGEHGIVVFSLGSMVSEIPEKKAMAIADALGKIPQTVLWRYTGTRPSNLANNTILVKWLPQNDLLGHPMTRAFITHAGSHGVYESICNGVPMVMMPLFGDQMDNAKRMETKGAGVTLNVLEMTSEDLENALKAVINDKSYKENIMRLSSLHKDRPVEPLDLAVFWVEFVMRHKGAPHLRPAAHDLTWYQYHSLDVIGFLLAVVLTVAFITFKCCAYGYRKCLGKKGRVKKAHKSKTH
Briefly: Drug metabolism assessed as human UGT1A10-mediated N'-glucuronide-triclocarban formation expressed in baculovirus infected insect sf9 cells incubated for 5 mins prior to UDPGA addition measured after 5 to 30 mins by LC-UV analysis. The procedure, abridged: as §1

For `O=C(Nc1ccc(Cl)c(Cl)c1)Nc1ccc(Cl)cc1O`, in the data set with Liver microsome, the CLH is 1740 µL/min/mg.
`O=C(Nc1ccc(Cl)cc1)Nc1ccc(Cl)c(Cl)c1` [TRICLOCARBAN]: the Drug metabolism entry in data set [1], in data set [2], in data set [3] and in data set [4] was “metabolite_not_detected” in each case.

These data come from ChEMBL document CHEMBL3525967, “In vitro glucuronidation of the antibacterial triclocarban and its oxidative metabolites” (Drug Metab Dispos, 2012).
